Measured values from ChEMBL document CHEMBL5247578, “Effective synthesis of benzimidazoles-imidazo[1,2-a]pyrazine conjugates: A comparative study of mono-and bis-benzimidazoles for antitumor activity” (Eur J Med Chem, 2019).

How the values were obtained:
Type in all cases: functional
SW-620 = experiment: Antiproliferative activity against human SW620 cells assessed as cell growth inhibition by measuring lethal concentration incubated for 48 hrs by sulforhodamine B assay; conditions: read-out: LC50 (the source's name)
Outline: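 NCI-60 five-dose screen (10^-4 to 10^-8 M, 10-fold dilutions; DMSO stocks). Cells in RPMI 1640 with 5% FBS and 2 mM L-glutamine, preincubated 24 h, then exposed 48 h at 37 °C, 5% CO2. Fixed with cold TCA, stained with 0.4% SRB, absorbance read at 515 nm. Time-zero plates used as reference. LC50 taken from [(Ti-Tz)/Tz]×100 […].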

T47D = experiment: Growth inhibition against human T47D cells incubated for 48 hrs by sulforhodamine B assay
SK-OV-3 = experiment: Antiproliferative activity against human SK-OV-3 cells assessed as cell growth inhibition by measuring lethal concentration incubated for 48 hrs by sulforhodamine B assay; conditions: read-out: LC50 (the source's name)
IGROV-1 = experiment: Antiproliferative activity against human IGROV-1 cells assessed as cell growth at 0.0001 M incubated for 48 hrs by SRB assay relative to control; conditions: read-out: Activity
HOP-92 = experiment: Antiproliferative activity against human HOP-92 cells assessed as cell growth at 0.00000001 M incubated for 48 hrs by SRB assay relative to control; conditions: dose 10 nM, read-out: Activity
Outline: (§1)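 NCI-60 five-dose screen (10^-4 to 10^-8 M). Cells grown in RPMI 1640 with 5% FBS and 2 mM L-glutamine, plated at 5,000-40,000 cells/well and preincubated 24 h. Drug given from DMSO stock, then 48 h at 37 °C, 5% CO2. For adherent lines, cells fixed with cold TCA, SRB-stained and read at 515 nm. Percent growth taken against time-zero and untreated control.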

SK-MEL-5 = experiment: Antiproliferative activity against human SK-MEL-5 cells assessed as cell growth at 0.0000001 M incubated for 48 hrs by SRB assay relative to control; conditions: dose 100 nM, read-out: Activity
HCT-15 = experiment: Antiproliferative activity against human HCT-15 cells assessed as cell growth inhibition by measuring lethal concentration incubated for 48 hrs by sulforhodamine B assay; conditions: read-out: LC50 (the source's name)
SF-295 = experiment: Antiproliferative activity against human SF-295 cells assessed as cell growth at 0.00001 M incubated for 48 hrs by SRB assay relative to control; conditions: read-out: Activity
RXF 393 [1] = experiment: Growth inhibition against human RXF 393 cells incubated for 48 hrs by sulforhodamine B assay
LOX IMVI = experiment: Antiproliferative activity against human LOX IMVI cells assessed as cell growth at 0.0000001 M incubated for 48 hrs by SRB assay relative to control; conditions: dose 100 nM, read-out: Activity
KM12 = experiment: Antiproliferative activity against human KM12 cells assessed as cell growth at 0.00000001 M incubated for 48 hrs by SRB assay relative to control; conditions: dose 10 nM, read-out: Activity
UO-31 = experiment: Antiproliferative activity against human UO-31 cells assessed as cell growth at 0.0000001 M incubated for 48 hrs by SRB assay relative to control; conditions: dose 100 nM, read-out: Activity
Hs-578T = experiment: Growth inhibition against human Hs-578T cells assessed as total growth inhibitory concentration incubated for 48 hrs by sulforhodamine B assay
SF-539 = experiment: Growth inhibition against human SF-539 cells assessed as total growth inhibitory concentration incubated for 48 hrs by sulforhodamine B assay
CAKI-1 [2] = experiment: Growth inhibition against human CAKI-1 cells assessed as total growth inhibitory concentration incubated for 48 hrs by sulforhodamine B assay
NCI-H460 = experiment: Antiproliferative activity against human NCI-H460 cells assessed as cell growth at 0.00001 M incubated for 48 hrs by SRB assay relative to control; conditions: read-out: Activity
A549 [3] = experiment: Growth inhibition against human A549 cells assessed as total growth inhibitory concentration incubated for 48 hrs by sulforhodamine B assay
ACHN = experiment: Antiproliferative activity against human ACHN cells assessed as cell growth inhibition by measuring lethal concentration incubated for 48 hrs by sulforhodamine B assay; conditions: read-out: LC50 (the source's name)
U-251 = experiment: Antiproliferative activity against human U-251 cells assessed as cell growth at 0.00001 M incubated for 48 hrs by SRB assay relative to control; conditions: read-out: Activity
SK-MEL-2 [4] = experiment: Antiproliferative activity against human SK-MEL-2 cells assessed as cell growth inhibition by measuring lethal concentration incubated for 48 hrs by sulforhodamine B assay; conditions: read-out: LC50 (the source's name)
HT-29 = experiment: Antiproliferative activity against human HT-29 cells assessed as cell growth at 0.0000001 M incubated for 48 hrs by SRB assay relative to control; conditions: dose 100 nM, read-out: Activity; outline: as §1
SR = experiment: Antiproliferative activity against human SR cells assessed as cell growth at 0.0000001 M incubated for 48 hrs by SRB assay relative to control; conditions: dose 100 nM, read-out: Activity
PC-3 = experiment: Antiproliferative activity against human PC-3 cells assessed as cell growth at 0.0001 M incubated for 48 hrs by SRB assay relative to control; conditions: read-out: Activity
SN12C = experiment: Antiproliferative activity against human SN12C cells assessed as cell growth at 0.000001 M incubated for 48 hrs by SRB assay relative to control; conditions: read-out: Activity
A549 [5] = experiment: Antiproliferative activity against human A549 cells assessed as cell growth inhibition by measuring lethal concentration incubated for 48 hrs by sulforhodamine B assay; conditions: read-out: LC50 (the source's name)
SK-MEL-2 [6] = experiment: Antiproliferative activity against human SK-MEL-2 cells assessed as cell growth at 0.00000001 M incubated for 48 hrs by SRB assay relative to control; conditions: dose 10 nM, read-out: Activity
UACC-257 = experiment: Antiproliferative activity against human UACC-257 cells assessed as cell growth at 0.00001 M incubated for 48 hrs by SRB assay relative to control; conditions: read-out: Activity
CAKI-1 [7] = experiment: Antiproliferative activity against human CAKI-1 cells assessed as cell growth at 0.00001 M incubated for 48 hrs by SRB assay relative to control; conditions: read-out: Activity
Outline: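 NCI-60 five-dose screen over 10^-4–10^-8 M (10-fold dilutions). Cells grown in RPMI 1640 with 5% FBS and 2 mM L-glutamine, seeded at 5,000–40,000 cells/well and preincubated 24 h. Drug from DMSO stock, 48 h at 37 °C, 5% CO2. Adherent cells TCA-fixed and stained with 0.4% SRB; A515 read. Percent growth = (Ti−Tz)/(C−Tz)×100, or (Ti−Tz)/Tz×100 when Ti<Tz.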

NCI-H522 = experiment: Antiproliferative activity against human NCI-H522 cells assessed as cell growth at 0.00000001 M incubated for 48 hrs by SRB assay relative to control; conditions: dose 10 nM, read-out: Activity
RXF 393 [8] = experiment: Antiproliferative activity against human RXF 393 cells assessed as cell growth at 0.0000001 M incubated for 48 hrs by SRB assay relative to control; conditions: dose 100 nM, read-out: Activity
SK-MEL-28 = experiment: Antiproliferative activity against human SK-MEL-28 cells assessed as cell growth inhibition by measuring lethal concentration incubated for 48 hrs by sulforhodamine B assay; conditions: read-out: LC50 (the source's name)
HOP-62 = experiment: Growth inhibition against human HOP-62 cells incubated for 48 hrs by sulforhodamine B assay
RPMI-8226 = experiment: Antiproliferative activity against human RPMI-8226 cells assessed as cell growth at 0.00001 M incubated for 48 hrs by SRB assay relative to control; conditions: read-out: Activity

SMILES | CC50 (SW-620) | GI50 (T47D) | CC50 (SK-OV-3) | growth at 100 µM (IGROV-1) | growth at 0.01 µM (HOP-92) | growth at 0.1 µM (SK-MEL-5) | CC50 (HCT-15) | growth at 10 µM (SF-295) | GI50 (RXF 393 [1]) | growth at 0.1 µM (LOX IMVI) | growth at 0.01 µM (KM12) | growth at 0.1 µM (UO-31) | TGI (Hs-578T) | TGI (SF-539) | TGI (CAKI-1 [2]) | growth at 10 µM (NCI-H460) | TGI (A549 [3]) | CC50 (ACHN) | growth at 10 µM (U-251) | CC50 (SK-MEL-2 [4]) | also measured
COc1ccc(-c2cn3ccnc3c(-c3ccc4ncn(C5CCCCC5)c4c3)n2)cc1 | > 100 µM | 760 nM | > 100 µM | 24% | 96% | 100% | > 100 µM | -29% | 1300 nM | 92% | 100% | 88% | 49.3 µM | 2490 nM | > 100 µM | 4% | > 100 µM | > 100 µM | 14% | > 100 µM | growth at 0.1 µM (HT-29): 92%; growth at 0.1 µM (SR): 91%; growth at 100 µM (PC-3): 24%; growth at 1 µM (SN12C): 66%; CC50 (A549 [5]): > 100 µM; growth at 0.01 µM (SK-MEL-2 [6]): 96%; growth at 10 µM (UACC-257): 60%; growth at 10 µM (CAKI-1 [7]): 25%; growth at 0.01 µM (NCI-H522): 88%; growth at 0.1 µM (RXF 393 [8]): 104%; CC50 (SK-MEL-28): > 100 µM; GI50 (HOP-62): 1090 nM; growth at 10 µM (RPMI-8226): 10%
c1ccc(Cn2cnc3ccc(-c4nc(-c5ccc6c(c5)ncn6C5CCCCC5)cn5ccnc45)cc32)cc1 | > 100 µM | 1490 nM | > 100 µM | 18% | 88% | 106% | > 100 µM | -82% | 1220 nM | 94% | 100% | 86% | > 100 µM | 2600 nM | > 100 µM | -32% | 4.97 µM | > 100 µM | -27% | > 100 µM | growth at 0.1 µM (HT-29): 97%; growth at 0.1 µM (SR): 98%; growth at 100 µM (PC-3): -3%; growth at 1 µM (SN12C): 95%; CC50 (A549 [5]): > 100 µM; growth at 0.01 µM (SK-MEL-2 [6]): 94%; growth at 10 µM (UACC-257): -64%; growth at 10 µM (CAKI-1 [7]): 17%; growth at 0.01 µM (NCI-H522): 93%; growth at 0.1 µM (RXF 393 [8]): 105%; CC50 (SK-MEL-28): > 100 µM; GI50 (HOP-62): 2130 nM; growth at 10 µM (RPMI-8226): -29%
